This note sets out measurements from ChEMBL document CHEMBL2331165, “Semisynthesis and myocardial activity of thaliporphine N-homologues” (2013).

For experiment [1], the system named is Heart. Put plainly: Myocardial activity in Wistar-Kyoto rat heart assessed as heart rate level at 30 uM relative to untreated control. The experiment is classed as functional. An outline of the steps: (§1)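 Right atria from male Wistar-Kyoto rat hearts in an organ bath of Tyrode's solution gassed with CO2−O2 (1:19) at 36 ± 0.2 °C. Spontaneous beating rate recorded and expressed as % of the pre-treatment control. Means from four to five experiments.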

In experiment [2] the test system is Heart. Description: Myocardial activity in Wistar-Kyoto rat heart assessed as heart rate level at 10 uM relative to untreated control. The experiment is classed as functional. An outline of the steps: as §1
A short description of experiment [3]: Myocardial activity in Wistar-Kyoto rat right ventricle exposed to electrical stimulation driven at 2 Hz assessed as muscle contraction at 3 uM relative to untreated control. Type of experiment: functional, Muscle tissue. An outline of the steps:
(§2)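 Left atrial and right ventricular strips from male Wistar-Kyoto rats, electrically driven, in Tyrode's solution gassed with CO2−O2 (1:19) at 36 ± 0.2 °C. Optimal preload 0.5−1.0 g for maximal developed tension. Contraction recorded by force displacement transducer and expressed as % of the pre-treatment control. Means from four to five experiments.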

Experiment [4] is filed under the species Rattus norvegicus. Description: Positive inotropic effect in Wistar-Kyoto rat left atrium exposed to electrical stimulation driven at 2 Hz assessed as muscle contraction at 3 to 30 uM in presence of 3 uM atenolol relative to untreated control. Type of experiment: functional, tissue-based. As to conditions: Cardiac atrium.
Experiment [5] in a line: Myocardial activity in Wistar-Kyoto rat right atrium exposed to electrical stimulation driven at 2 Hz assessed as muscle contraction at 30 uM relative to untreated control. Type of experiment: functional, Muscle tissue.
The nature of experiment [6]: Myocardial activity in Wistar-Kyoto rat right ventricle exposed to electrical stimulation driven at 2 Hz assessed as muscle contraction at 30 uM relative to untreated control. Type of experiment: functional, Muscle tissue. An outline of the steps: as §2
Experiment [7] in a line: Myocardial activity in Wistar-Kyoto rat left atrium exposed to electrical stimulation driven at 2 Hz assessed as muscle contraction at 30 uM relative to untreated control. The experiment is classed as functional, Muscle tissue. An outline of the steps:
as §2

The test system of experiment [8] is Heart. Description: Myocardial activity in Wistar-Kyoto rat heart assessed as heart rate level at 3 uM relative to untreated control. The experiment is classed as functional. An outline of the steps:
as §1

The nature of experiment [9]: Myocardial activity in Wistar-Kyoto rat right atrium exposed to electrical stimulation driven at 2 Hz assessed as muscle contraction at 10 uM relative to untreated control. The experiment is classed as functional, Muscle tissue.
Experiment [10] can be described thus: Myocardial activity in Wistar-Kyoto rat right atrium exposed to electrical stimulation driven at 2 Hz assessed as muscle contraction at 3 uM relative to untreated control. The experiment is classed as functional, Muscle tissue.
Experiment [11] in a line: Myocardial activity in Wistar-Kyoto rat left atrium exposed to electrical stimulation driven at 2 Hz assessed as muscle contraction at 3 uM relative to untreated control. Type of experiment: functional, Muscle tissue. An outline of the steps:
as §2

Experiment [12] in a line: Myocardial activity in Wistar-Kyoto rat left atrium exposed to electrical stimulation driven at 2 Hz assessed as muscle contraction at 10 uM relative to untreated control. The experiment is classed as functional, Muscle tissue. An outline of the steps:
as §2

A short description of experiment [13]: Myocardial activity in Wistar-Kyoto rat right ventricle exposed to electrical stimulation driven at 2 Hz assessed as muscle contraction at 10 uM relative to untreated control. Type of experiment: functional, Muscle tissue. An outline of the steps: as §2
The species named for experiment [14] is Rattus norvegicus. Put plainly: Positive inotropic effect in Wistar-Kyoto rat left atrium exposed to electrical stimulation driven at 2 Hz assessed as muscle contraction at 3 to 30 uM in presence of 1 uM prazosin relative to untreated control. The experiment is classed as functional, tissue-based. As to conditions: Cardiac atrium.
The species named for experiment [15] is Rattus norvegicus. Put plainly: Positive inotropic effect in Wistar-Kyoto rat left atrium exposed to electrical stimulation driven at 2 Hz assessed as muscle contraction at 3 to 30 uM in presence of 1 uM verapamil relative to untreated control. The experiment is classed as functional, tissue-based. As to conditions: Cardiac atrium.

The structures appear in SMILES notation. Calls of active or inactive are those of the source. The calls are words filed in the database; no cut-off is given here.

Turning to `COc1cc2c(cc1OC)-c1c(O)c(OC)cc3c1[C@H](C2)N(C)CC3`, the Activity in [1] was 82%; in experiment [2], 86%; in experiment [3] it was 125%; in [5], 180%; in [6], 163%; in experiment [7], 243%. Moreover, the Activity in experiment [8] was 92%; in experiment [9] it was 140%; in experiment [10] it was 104%; in [11], 110%; in experiment [12] it was 180%; in experiment [13], 154%. For the same molecule, the outcome in experiment [4], in experiment [14] and in [15] was Active.

As to `COc1cc2c(cc1OC)-c1c(O)c(OC)cc3c1[C@@H](C2)N(C)CC3`, the Activity in experiment [1] came to 69%; in [2], 85%; in [3], 93%; in experiment [5], 129%; in experiment [6], 72%; in experiment [7], 100%. For the same molecule, the Activity in experiment [8] was 92%; in experiment [9], 121%; in experiment [10], 106%; in [11], 106%; in experiment [12], 103%; in experiment [13] it was 80%.

On to `CCCN1CCc2cc(OC)c(O)c3c2[C@H]1Cc1cc(OC)c(OC)cc1-3`, for which the Activity is 68% in experiment [1]; 79% in experiment [2]; 100% in experiment [3]; 141% in experiment [5]; 96% in experiment [6]; 99% in experiment [7]. For the same molecule, the Activity is 88% in experiment [8]; 131% in experiment [9]; 121% in [10]; 101% in [11]; 105% in [12]; 100% in [13].

`COc1cc2c(cc1OC)-c1c(O)c(OC)cc3c1[C@H](C2)NCC3`: the Activity in experiment [1] was 61%; in experiment [2], 78%; in [3], 102%; in experiment [5], 117%; in experiment [6] it was 90%; in experiment [7], 89%. The Activity in experiment [8] was determined as 91%; in [9] it was 99%; in experiment [10], 99%; in experiment [11] it was 94%; in [12], 93%; in experiment [13] it was 96%.

For `COc1cc2c(cc1OC)-c1c(O)c(OC)cc3c1[C@@H](C2)NCC3`, the Activity in [1] is 79%; in experiment [2] it was 96%; in [3], 108%; in experiment [5] it was 105%; in [6] it was 120%; in experiment [7] it was 105%. The Activity stood at 100% in experiment [8]; 103% in [9]; 101% in [10]; 103% in [11]; 104% in experiment [12]; 111% in [13].

On to `CCCN1CCc2cc(OC)c(O)c3c2[C@@H]1Cc1cc(OC)c(OC)cc1-3`, for which the Activity in experiment [1] is recorded as 61%; in experiment [2], 80%; in experiment [3] it was 95%; in [5], 103%; in experiment [6], 75%; in [7], 74%. Besides, the Activity in experiment [8] is listed as 91%; in experiment [9], 103%; in [10], 103%; in experiment [11] it was 99%; in [12], 90%; in experiment [13] it was 85%.

Regarding `CCN1CCc2cc(OC)c(O)c3c2[C@@H]1Cc1cc(OC)c(OC)cc1-3`, the Activity in experiment [1] is given as 84%; in experiment [2] it was 97%; in experiment [3], 100%; in experiment [5] it was 162%; in [6], 111%; in experiment [7] it was 131%. The Activity came to 97% in [8]; 127% in experiment [9]; 93% in experiment [10]; 105% in experiment [11]; 122% in experiment [12]; 108% in experiment [13].
